System: MS2 coat protein
Test: apparent Kd, MS2 coat protein; higher = weaker binding; RNA-MaP array; FMN 200 µM where present
Summary of the method: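 The titrant was SNAP-549-labelled MS2 coat protein, run from 0.7 or 1.5 nM in doubling steps to 3 µM. It was applied to designs transcribed by stalled E. coli RNA polymerase on Illumina sequencing-chip clusters, without ligand first and then with constant ligand, in 100 mM Tris-HCl pH 7.5, 80 mM KCl, 4 mM MgCl2, BSA, DTT, yeast tRNA and Tween-20. The apparent Kd is the median of filtered per-cluster binding-curve fits, with green signal normalised to red-channel RNA signal and control-cluster median Fmax.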

[1] = designed as: ON switch for flavin mononucleotide, no ligand
[2] = ligand present: flavin mononucleotide, designed as: ON switch for flavin mononucleotide
[3] = designed as: OFF switch for flavin mononucleotide, no ligand
[4] = ligand present: flavin mononucleotide, designed as: OFF switch for flavin mononucleotide

## AUAUACUUUCGAGGAUAUCGGUGAUAAAUUUUACGAGAAGGCGAUAAAAGAUAUAAUCUUAUAGACAUGAGGAUCACCCAUGUA
[1]
  apparent Kd: 30.3 nM
[2]
  apparent Kd: 28 nM

## GGAUAGGACAGAGGAUAUACGUACUAGAGAUACUAGCAAAAUUUCCUCACAUGAGGAUCACCCAUGUAGAAGGCUGUCCUAUCG
[3]
  apparent Kd: 21.4 nM
[4]
  apparent Kd: 563 nM

## UUUGUCUGUGUGAGGAUAUACUUGUUUGGGUUUUUGUAGAAGGCACAUGAGGAUCACCCAUGUAUUUUGUCGUG
[3]
  apparent Kd: 43.6 nM
[4]
  apparent Kd: 61.6 nM

## UGAAUGGUGAUAGGAUAUACAUGAGGAAUCCUCGUAGAAGGAUCACGACAUGAGGAUCACCCAUGUAGCCGUCCGUAGACGGCC
[1]
  apparent Kd: 227 nM
[2]
  apparent Kd: 470 nM

## UUGUUAGGGAGAGGAUAUUGACAUGAGGAUCACCCAUGUACUUGGGAGUGUUUACUGAAUUCUUACGAGAAGGCUUACAAAUUU
[3]
  apparent Kd: 165 nM
[4]
  apparent Kd: 105 nM

## UUGCUCGUGUGAGGAUAUGCCGCCGUUUCGGCUGCAGAAGGUACUCUGUUACAUGAGGAUCACCCAUGUCUCUGUUGUUUCGUG
[1]
  apparent Kd: 39 nM
[2]
  apparent Kd: 47.5 nM

## AAAAAGGCAGGAUAUACAUGAGGAUCACCCAUGUAGUUGACAAAAAAGAGUCAACAGUGUAGAAGGGCCAAAAA
[3]
  apparent Kd: 19.3 nM
[4]
  apparent Kd: 24.6 nM

## CUUUUAUUGGUCCAUUUUUUCUACAUGAGGAUCACCCAUGUGCAGGAUAUCGUGAUUAUUAUCAACGAGAAGGGCAGAUUCACG
[3]
  apparent Kd: 29.8 nM
[4]
  apparent Kd: 78.4 nM

## AAACCACAUGAGGAUCACCCAUGUAAAAAUAUGGGAGGAUAUCGGAAUAAAAUAAAGAAACGAGAAGGCCUAAAAA
[1]
  apparent Kd: 153 nM
[2]
  apparent Kd: 35.9 nM

## CCAGAGACAUAAGGAUAUCGAGUGGAAUACACUCGAGAAGGUAUGUGAAAACAUGAGGAUCACCCAUGUGAUCAAUACUCUGGA
[1]
  apparent Kd: 19.4 nM
[2]
  apparent Kd: 20.2 nM

## CUUUUGUGAGGAUAUCAGUGGUAAAACAAUAGUAUUACUACUGAGAAGGCACAUGAGGAUCACCCAUGUUCCUC
[3]
  apparent Kd: 47.1 nM
[4]
  apparent Kd: 304 nM

## AGGUGACAUGAGGAUCACCCAUGUGAGGAUAUCUGGAUACUCUUUAUUUUAGAUAUCCAGAGAAGGCACACCCU
[3]
  apparent Kd: 263 nM
[4]
  apparent Kd: 502 nM

## UCGAGCAGGGAAUGGUCGCUGAAGUAGGAUAUCCGCGUGGCCGUCCACAUGAGGAUCACCCAUGUGGAGAAGGGCUACAGCGAA
[3]
  apparent Kd: 6.07 nM
[4]
  apparent Kd: 6.58 nM

## GUUGUAUGAGGAUAUACAUGAGGAUCACCCAUGUGUGUUGUGAACGAUGUACGUUUAUGUAGAAGGCGUGCGGC
[3]
  apparent Kd: 17.8 nM
[4]
  apparent Kd: 21.5 nM

## CGCACUAUACAUGAGGAUCACCCAUGUUAACAUGAGCUAUUCAGAAGGCAUAAUUAGAGAAUAAAUGAGGAUAUGAUUAGUGCG
[1]
  apparent Kd: 34.7 nM
[2]
  apparent Kd: 18.8 nM

## GUGACGAUGUAAGGAUAUGCUGAGGAUAACUCAGCAGAAGGUACAUGAGGAUCACCCAUGUAAAUAAUAAGAAAUAAACGUCAC
[3]
  apparent Kd: 16.6 nM
[4]
  apparent Kd: 24.1 nM

## AGCAAGUAUACAUGAGGAUCACCCAUGUUUUUUAGGGUUAUCAGAAGGUACAUUUUGAGAUAGAGUAAGGAUAUGAAAUAUGCG
[1]
  apparent Kd: 214 nM
[2]
  apparent Kd: 130 nM

## UGAUCGAGAGAUCUUAGAUUCUGGUAGGAUAUACAUUAAAAUAGCUUUACAUGAGGAUCACCCAUGUAGAAGGACUAGAGUCUA
[3]
  apparent Kd: 7.8 nM
[4]
  apparent Kd: 8.67 nM

## AAAAAACAUGAGGAUCACCCAUGUGAGGAUAUCCAAAAGUUAAAUAAAAAGACGAAAAGGAGAAGGCGCAAAAA
[3]
  apparent Kd: 110 nM
[4]
  apparent Kd: 84.2 nM

## UUGGUAUUCGUAGGAUAUCUGUCGCCACCGUGUGGAGAAGGACGAACAUGAGGAUCACCCAUGUAUCAUGGUGUGGGCGUUGUU
[3]
  apparent Kd: 85.8 nM
[4]
  apparent Kd: 89.9 nM

## CCGACGAAAGUCGAACGAUGUAGCAGAAGGACAUGAGGAUCACCCAUGUCAGCUGUAACAGCCAUGUAGGAUAUGCUACAUCGC
[3]
  apparent Kd: 4.16 nM
[4]
  apparent Kd: 5.51 nM

## GUACUGAAGCUUUGCUUUAGUCGUACAUGAGGAUCACCCAUGUAGGAUAUGGUAGGCUUUGCUUACUAGAAGGAUAGAGUGAUU
[4]
  apparent Kd: 39.8 nM

## AUUUUGUGAGGAUAUUAGUUGUAGAAAAUUGUUAGUAUAGCUGAGAAGGCACAUGAGGAUCACCCAUGUACAUC
[3]
  apparent Kd: 18 nM
[4]
  apparent Kd: 57.9 nM

## GUGUAUAGCCUCGAGGAUAUCCUGUAAUGCACAUGAGGAUCACCCAUGUAUGAGCGAGUUUUUUGGGAGAAGGCGAGUUAUCGGU
[1]
  apparent Kd: 26.6 nM
[2]
  apparent Kd: 16.9 nM

## ACUAGAUGAGGAUAUGCAUGUUUUCAUGUUCUUCUAGAUUAACAUGAGGAUCACCCAUGUAGAAGGCGUCUUUA
[3]
  apparent Kd: 19.5 nM
[4]
  apparent Kd: 34.8 nM

## GUCAUUGACAAGAAGGCAAACAUGAGGAUCACCCAUGUUCUGCAUGUAUAUUGAGGAUAUUGCCAAUGCAUGAGGAUCACCCAG
[3]
  apparent Kd: 11.7 nM
[4]
  apparent Kd: 20.2 nM

## GUAGCAUACCGAGGAUAUUCAUAUAAUAAAUAAACAUGAGGAUCACCCAUGUGGCGAAAGCCAAGGGAGAAGGCGGAAUGCUAC
[1]
  apparent Kd: 315 nM
[2]
  apparent Kd: 26.4 nM

## UAUUUAUAAUAUUUUAACAUGAGGAUCACCCAUGUCGCUAGACAGGAUAUAUUUUAUUUGUUUAAGUAGAAGGGUCAUAGAUUU
[1]
  apparent Kd: 175 nM
[2]
  apparent Kd: 145 nM

## UUGGACGUCGUAGGAUAUGUAGGAUAUUUCUACAUGAGGAUCACCCAUGUUGACAUGGAAGAAGGACAGAAGGACGAUGUCCAU
[1]
  apparent Kd: 123 nM
[2]
  apparent Kd: 5.64 nM

## AUGCUUUAUGUAGGAUAUACAUACGGUACGUAUGUAGAAGGACAUGAGGAUCACCCAUGUAAAUUAUUAUUAAAUAUCAUACAU
[3]
  apparent Kd: 8.56 nM
[4]
  apparent Kd: 12.3 nM

## AGACUGAAGCAAGGAUAUUGUAAGGUUAUUGUACAAGAAGGUGCUGUUUAUGUCUCUUAACAUGAGGAUCACCCAUGUUUUGAA
[1]
  apparent Kd: 19.7 nM
[2]
  apparent Kd: 19.1 nM

## UAGAGCGCUUGAGGAUAUCGUUUUGUGAUGGUACUCAUGCCUGUUACAUGAGGAUCACCCAUGUACGAGAAGGCAGGCCGUUAG
[3]
  apparent Kd: 58.1 nM
[4]
  apparent Kd: 30.5 nM

## AUAUAUAUAAGGAAGGAUAUCUUAGAAAAAACAUGAGGAUCACCCAUGUAAAUAAAGAAUAAAUGGGAGAAGGUCCAUAUAUAUA
[1]
  apparent Kd: 30.1 nM
[2]
  apparent Kd: 16.3 nM

## GCCAUCGCAUGAGGAUAUGCUCGGGUUUCCCGAGCAGAAGGCAUGUGAUAACACAUGAGGAUCACCCAUGUAGUUAAGAUGGCA
[1]
  apparent Kd: 5.69 nM
[2]
  apparent Kd: 4.83 nM

## GAUUAACAUGAGGAUCACCCAUGUGAGGAUAUGGAAUGGCUCAUUGUUUGAUUUCCGUCUAGAAGGCACAUCUU
[3]
  apparent Kd: 174 nM
[4]
  apparent Kd: 160 nM

## GUGUACAGAGGAUAUGCACGAGGAGUUACGAAAGUAACUUCACAUGAGGAUCACCCAUGUAGAAGGCUGUACAC
[3]
  apparent Kd: 14.4 nM
[4]
  apparent Kd: 17.8 nM

## CAUGUGUAAGGAUAUGACAAUGGUAUCUUCGGAUACCAUUGUCAGAAGGUACAUGAGGAUCACCCAUGUGGAUC
[3]
  apparent Kd: 441 nM
[4]
  apparent Kd: 103 nM

## GAGUGUGAAUAAGGAUAUAUGAGAGAGUGAGUAAUAGAAGGUAUACAAACAUGAGACAUGAGGAUCACCCAUGUAUCACCCAUG
[1]
  apparent Kd: 20.8 nM
[2]
  apparent Kd: 16.1 nM

## GUAGCAUGCCAAGGAUAUUCAUAUAGUAGGCAAACAUGAGGAUCACCCAUGUAAUGAUCGCAGUGGGAGAAGGUGGGAUGCUAC
[1]
  apparent Kd: 31.8 nM
[2]
  apparent Kd: 21.1 nM

## GGUACCAUCGCAGGAUAUGCUAUCCUUUGGGUAGCAGAAGGGUGAUAACAUGAGGAUCACCCAUGUGGUACCGGGCGUGAGCCC
[1]
  apparent Kd: 97.1 nM
[2]
  apparent Kd: 1210 nM

## GCAUGACAAAGUCAUGCAUAACGAACAUGAGGAUCACCCAUGUAGGAUAUGCUACUCAAAGAGUAGCAGAAGGACAUGUGUCUU
[3]
  apparent Kd: 31.1 nM
[4]
  apparent Kd: 160 nM

## GUCAGCUCGUGAGGAUAUACAUGUGCUGGAAACAGCACUAAAGAUUUCACAUGAGGAUCACCCAUGUAGAAGGCACGAGCUGAU
[3]
  apparent Kd: 16.1 nM
[4]
  apparent Kd: 38 nM

## CAUGUUUGGCUGGUCGAGAAACACAUGAGGAUCACCCAUGUCAGAAGGCGACGUCAGCAAACCGUCGAGGAUAUGACAUCAAAA
[3]
  apparent Kd: 5.65 nM
[4]
  apparent Kd: 30.2 nM

## UCCUGACCGAGAGGUAGGAGUGGUAGAAGGCGACCGGUGCCAGAUGACAUGAGGAUCACCCAUGUCGAGGAUAUACCACAGAAU
[3]
  apparent Kd: 7.45 nM
[4]
  apparent Kd: 14.1 nM

## UGGUACUAGGGAGGAUAUGGGAAGAUACAUGAGGAUCACCCAUGUUUAAGAAUGCCGAGAGUCAACUAGAAGGCCCUAGUACCU
[1]
  apparent Kd: 180 nM
[2]
  apparent Kd: 20.3 nM

## ACUUGCUUGCAGAAGGGUGACAUGAGGAUCACCCAUGUAGCGGGCUGGCGUAAAGUCAGCGCGCCACAGGAUAUGCAGGCCUCG
[1]
  apparent Kd: 61.2 nM
[2]
  apparent Kd: 47.6 nM

## GAGUGGAGGAAAGGAUAUACAAUGAUAAUCACAGUAGAAGGUUCUAACAUGAGGAUCACCCAUGUAGGACUAUACCAGAGAGGG
[1]
  apparent Kd: 13.1 nM
[2]
  apparent Kd: 12.5 nM

## CGCUACAGCCAGAAGGACAUGAGGAUCACCCAUGUAGGAUAUGGGAGACGCAGUCCAGUGUAGAGAAACUACGCUACUGUAGCG
[1]
  apparent Kd: 504 nM
[2]
  apparent Kd: 216 nM

— the EternaBench riboswitch data
